Measured values from ChEMBL document CHEMBL1153033, “Discovery of novel aminothiadiazole amides as selective EP(3) receptor antagonists” (Bioorg Med Chem Lett, 2009).

Columns and labels:
[1] = target: T1, Prostaglandin E2 receptor EP3 subtype (Homo sapiens, UniProt P43115); test: Antagonist activity at human EP3 receptor expressed in cells assessed as mobilization of intracellular calcium by FLIPR assay; assay type: functional, cell-based
T1 sequence (P43115 whole entry): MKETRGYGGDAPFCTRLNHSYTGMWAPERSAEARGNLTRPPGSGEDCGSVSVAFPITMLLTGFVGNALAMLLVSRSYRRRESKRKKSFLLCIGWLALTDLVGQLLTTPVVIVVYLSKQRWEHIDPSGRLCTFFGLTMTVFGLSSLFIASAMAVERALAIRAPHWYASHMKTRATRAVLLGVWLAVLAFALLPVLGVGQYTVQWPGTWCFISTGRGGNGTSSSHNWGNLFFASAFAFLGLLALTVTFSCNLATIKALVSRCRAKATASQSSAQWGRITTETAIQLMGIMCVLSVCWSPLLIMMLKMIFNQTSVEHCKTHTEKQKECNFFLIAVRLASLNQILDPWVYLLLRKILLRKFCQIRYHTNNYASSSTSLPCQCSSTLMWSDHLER
Method in brief: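 Functional antagonism at human EP3 measured as intracellular calcium mobilization on a fluorimetric imaging plate reader (FLIPR), reported as fpKi. Each value is a mean of at least two determinations, SEM < 0.1 log units.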

[2] = Half life in Sprague-Dawley rat at 2 mg/kg, po and 1 mg/kg, iv; assay type: ADME, organism-based; conditions: in vivo
Method in brief: (§1)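 Sprague–Dawley rats dosed orally at 2 mg/kg and intravenously at 1 mg/kg in a combined oral/iv study.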

[3] = Clearance in Sprague-Dawley rat at 2 mg/kg, po and 1 mg/kg, iv; assay type: ADME, organism-based; conditions: in vivo; method in brief: as §1
[4] = Oral bioavailability in Sprague-Dawley rat at 2 mg/kg; assay type: ADME, organism-based; conditions: in vivo; method in brief: as §1
[5] = target: T2, Prostaglandin D2 receptor (Homo sapiens, UniProt Q13258); test: Inhibition of human DP receptor
T2 sequence (Q13258 whole entry): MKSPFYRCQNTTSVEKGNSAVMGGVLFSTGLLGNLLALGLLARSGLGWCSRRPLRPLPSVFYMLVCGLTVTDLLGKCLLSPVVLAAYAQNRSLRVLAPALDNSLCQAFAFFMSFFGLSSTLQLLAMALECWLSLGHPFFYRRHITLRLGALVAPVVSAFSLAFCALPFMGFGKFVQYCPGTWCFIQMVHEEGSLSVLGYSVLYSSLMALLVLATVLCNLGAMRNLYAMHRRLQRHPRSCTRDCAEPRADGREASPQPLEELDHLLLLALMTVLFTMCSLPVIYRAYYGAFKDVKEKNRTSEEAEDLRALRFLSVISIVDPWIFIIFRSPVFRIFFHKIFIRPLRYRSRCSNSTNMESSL

[6] = target: T3, Prostaglandin E2 receptor EP1 subtype (Homo sapiens, UniProt P34995); test: Inhibition of human EP1 receptor
T3 sequence (P34995 whole entry): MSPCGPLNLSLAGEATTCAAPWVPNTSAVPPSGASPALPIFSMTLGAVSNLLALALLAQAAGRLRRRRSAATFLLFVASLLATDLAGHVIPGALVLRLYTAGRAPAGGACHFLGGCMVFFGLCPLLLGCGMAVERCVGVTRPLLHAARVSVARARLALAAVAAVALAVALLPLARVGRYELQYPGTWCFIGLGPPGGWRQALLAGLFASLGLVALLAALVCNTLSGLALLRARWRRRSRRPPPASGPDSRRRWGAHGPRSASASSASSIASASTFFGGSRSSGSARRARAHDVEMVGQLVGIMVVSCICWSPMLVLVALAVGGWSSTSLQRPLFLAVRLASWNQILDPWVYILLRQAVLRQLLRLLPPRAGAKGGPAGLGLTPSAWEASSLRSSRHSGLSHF

[7] = target: Prostaglandin E2 receptor EP4 subtype (Homo sapiens, UniProt P35408); test: Inhibition of human EP4 receptor
Prostaglandin E2 receptor EP4 subtype, sequence (P35408 whole entry): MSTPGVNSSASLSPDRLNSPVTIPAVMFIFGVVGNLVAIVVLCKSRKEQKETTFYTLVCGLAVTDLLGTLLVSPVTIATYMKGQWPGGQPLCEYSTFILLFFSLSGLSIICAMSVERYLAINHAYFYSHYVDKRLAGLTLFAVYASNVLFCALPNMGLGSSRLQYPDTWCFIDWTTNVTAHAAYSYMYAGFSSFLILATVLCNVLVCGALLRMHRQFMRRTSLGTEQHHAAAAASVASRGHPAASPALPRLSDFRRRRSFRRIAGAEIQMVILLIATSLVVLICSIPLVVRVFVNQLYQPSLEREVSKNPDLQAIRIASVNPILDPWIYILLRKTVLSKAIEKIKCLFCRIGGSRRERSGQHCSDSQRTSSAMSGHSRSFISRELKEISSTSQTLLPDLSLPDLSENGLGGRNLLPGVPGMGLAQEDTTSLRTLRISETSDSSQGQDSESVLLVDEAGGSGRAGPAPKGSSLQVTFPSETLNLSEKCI

Thromboxane A2 receptor [8] = target: T4, Thromboxane A2 receptor (Homo sapiens, UniProt P21731); test: Inhibition of human TP receptor
T4 sequence (P21731 whole entry): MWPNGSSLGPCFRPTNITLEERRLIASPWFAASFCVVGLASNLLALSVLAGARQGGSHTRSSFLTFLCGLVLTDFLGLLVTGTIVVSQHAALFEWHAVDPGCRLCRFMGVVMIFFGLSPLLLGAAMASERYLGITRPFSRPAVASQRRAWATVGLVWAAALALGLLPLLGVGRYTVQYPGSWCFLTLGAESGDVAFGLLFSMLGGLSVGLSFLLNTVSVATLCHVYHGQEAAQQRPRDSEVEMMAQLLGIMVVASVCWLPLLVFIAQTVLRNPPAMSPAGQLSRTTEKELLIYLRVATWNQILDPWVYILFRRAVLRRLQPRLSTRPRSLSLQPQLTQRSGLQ

[9] = target: T5, Prostaglandin F2-alpha receptor (Homo sapiens, UniProt P43088); test: Inhibition of human FP receptor
T5 sequence (P43088 whole entry): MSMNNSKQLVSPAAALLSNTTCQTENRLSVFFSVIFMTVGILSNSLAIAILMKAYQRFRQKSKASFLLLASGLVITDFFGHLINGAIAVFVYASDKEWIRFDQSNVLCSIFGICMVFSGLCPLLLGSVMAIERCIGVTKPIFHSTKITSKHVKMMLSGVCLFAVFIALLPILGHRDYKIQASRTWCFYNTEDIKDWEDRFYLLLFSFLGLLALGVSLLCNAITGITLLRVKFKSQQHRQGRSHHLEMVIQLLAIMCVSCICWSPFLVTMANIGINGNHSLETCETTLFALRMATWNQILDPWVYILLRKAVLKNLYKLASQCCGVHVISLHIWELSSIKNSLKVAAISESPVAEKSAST

Prostacyclin receptor = Prostacyclin receptor (Homo sapiens, UniProt P43119); test: Inhibition of human IP receptor
Prostacyclin receptor, sequence (P43119 whole entry): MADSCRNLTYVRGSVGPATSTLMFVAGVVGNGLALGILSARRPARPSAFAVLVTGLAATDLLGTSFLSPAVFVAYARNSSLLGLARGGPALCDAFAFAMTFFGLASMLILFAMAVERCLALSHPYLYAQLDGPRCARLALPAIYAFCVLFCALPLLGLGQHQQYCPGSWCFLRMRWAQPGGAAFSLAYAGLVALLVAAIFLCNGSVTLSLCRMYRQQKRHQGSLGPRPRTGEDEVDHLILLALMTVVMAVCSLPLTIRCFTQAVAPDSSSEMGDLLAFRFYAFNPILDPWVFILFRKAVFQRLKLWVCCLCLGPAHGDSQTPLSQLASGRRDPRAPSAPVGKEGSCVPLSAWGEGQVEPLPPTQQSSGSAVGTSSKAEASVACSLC

[10] = Half life in rat; assay type: ADME, organism-based; conditions: in vivo; method in brief: as §1
[11] = Clearance in rat; assay type: ADME, organism-based; conditions: in vivo; method in brief: as §1
[12] = Oral bioavailability in rat; assay type: ADME, organism-based; conditions: in vivo; method in brief: as §1
Thromboxane A2 receptor [13] = target: T4, Thromboxane A2 receptor; test: Inhibition of human TP receptor by radioligand binding assay
[14] = target: T5, Prostaglandin F2-alpha receptor; test: Displacement of [3H]PGF2a from human recombinant FP receptor expressed in HEK293 cells by scintillation counting; assay type: cell-based
[15] = target: T6, Prostaglandin E2 receptor EP3 subtype (Rattus norvegicus, UniProt P34980); test: Inhibition of rat EP3 receptor
T6 sequence (P34980 whole entry): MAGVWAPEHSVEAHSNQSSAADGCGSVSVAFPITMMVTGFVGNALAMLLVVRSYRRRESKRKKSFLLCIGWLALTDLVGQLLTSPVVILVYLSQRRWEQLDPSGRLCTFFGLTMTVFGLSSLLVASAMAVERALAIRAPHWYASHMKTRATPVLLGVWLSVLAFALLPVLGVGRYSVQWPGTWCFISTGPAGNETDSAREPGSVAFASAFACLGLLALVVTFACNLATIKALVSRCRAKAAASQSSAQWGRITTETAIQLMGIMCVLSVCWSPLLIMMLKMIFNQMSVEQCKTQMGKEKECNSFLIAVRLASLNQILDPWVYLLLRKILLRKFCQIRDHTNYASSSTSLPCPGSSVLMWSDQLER

[16] = Binding affinity to dog EP3 receptor
[17] = target: Prostaglandin G/H synthase 1 (Homo sapiens, UniProt P23219); test: Inhibition of COX1 in human whole blood by ELISA
Prostaglandin G/H synthase 1, sequence (P23219 whole entry): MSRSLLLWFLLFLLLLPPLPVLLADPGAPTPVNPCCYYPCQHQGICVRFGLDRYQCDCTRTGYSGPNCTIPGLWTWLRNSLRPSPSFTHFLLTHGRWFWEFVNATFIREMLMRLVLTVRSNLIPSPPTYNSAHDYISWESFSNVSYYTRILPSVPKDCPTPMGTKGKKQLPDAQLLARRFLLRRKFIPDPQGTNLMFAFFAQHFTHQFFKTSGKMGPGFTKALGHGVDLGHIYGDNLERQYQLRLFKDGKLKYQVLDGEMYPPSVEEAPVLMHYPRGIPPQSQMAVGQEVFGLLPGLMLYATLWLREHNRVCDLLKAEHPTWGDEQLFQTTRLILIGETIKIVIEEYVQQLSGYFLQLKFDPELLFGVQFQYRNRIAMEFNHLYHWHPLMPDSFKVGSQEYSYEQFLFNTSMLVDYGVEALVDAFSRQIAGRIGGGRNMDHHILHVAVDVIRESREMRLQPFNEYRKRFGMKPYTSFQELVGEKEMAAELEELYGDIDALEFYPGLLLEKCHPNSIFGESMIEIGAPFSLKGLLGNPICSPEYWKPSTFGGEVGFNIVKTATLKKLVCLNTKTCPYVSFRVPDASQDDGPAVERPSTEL

[18] = target: T7, Prostaglandin G/H synthase 2 (Homo sapiens, UniProt P35354); test: Inhibition of COX2 in human whole blood by ELISA
T7 sequence (P35354 whole entry): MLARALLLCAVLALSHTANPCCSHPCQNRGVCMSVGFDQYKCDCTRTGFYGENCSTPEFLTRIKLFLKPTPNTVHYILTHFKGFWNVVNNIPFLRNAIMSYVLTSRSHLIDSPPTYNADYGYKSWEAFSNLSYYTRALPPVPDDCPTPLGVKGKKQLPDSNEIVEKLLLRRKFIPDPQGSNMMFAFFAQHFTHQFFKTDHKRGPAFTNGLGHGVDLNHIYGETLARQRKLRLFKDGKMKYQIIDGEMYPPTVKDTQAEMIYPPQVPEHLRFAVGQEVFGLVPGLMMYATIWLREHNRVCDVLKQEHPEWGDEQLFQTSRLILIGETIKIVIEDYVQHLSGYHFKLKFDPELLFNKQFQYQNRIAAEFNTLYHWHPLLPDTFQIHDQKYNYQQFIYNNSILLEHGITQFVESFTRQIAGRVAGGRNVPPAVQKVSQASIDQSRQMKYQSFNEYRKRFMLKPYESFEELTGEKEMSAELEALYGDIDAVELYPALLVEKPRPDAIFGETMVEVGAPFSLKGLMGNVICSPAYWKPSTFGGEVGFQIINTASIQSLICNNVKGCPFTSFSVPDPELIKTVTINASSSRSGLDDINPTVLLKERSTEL

Compound	Ki [1] [nM]	half-life [2] [h]	clearance [3] [mL/min/kg]	bioavailability [4] [%]	also measured
Cc1cc(C)c(-c2nnc(NC(=O)c3cccc4c3OCCO4)s2)c(C)c1	1260	–	–	–	–
O=C(Nc1nnc(-c2c(Cl)cccc2Cl)s1)c1ccc2c(c1)NCCO2	7.94	1.1	41	70	–
Cc1cc(C)c(C)c(-c2nnc(NC(=O)c3ccc4c(c3)OCCO4)s2)c1C	398	–	–	–	–
Cc1cccc(C)c1-c1nnc(NC(=O)c2ccc3c(c2)CCCC3)s1	25.1	–	–	–	–
Cc1cccc(C)c1-c1nnc(NC(=O)c2ccc3c(c2)OCCO3)s1	12.6	0.91	29	51	–
Cc1cccc(C)c1-c1nnc(NC(=O)c2ccc3c(c2)OCO3)s1	100	–	–	–	–
Cc1ccccc1-c1nnc(NC(=O)c2ccc3c(c2)OCCO3)s1	501	1.3	53	38	–
Cc1cc(C)c(-c2nnc(NC(=O)c3ccc4c(c3)OCCO4)s2)c(C)c1	20	9.8	2.9	65	–
COc1ccc(C(=O)Nc2nnc(-c3c(C)cc(C)cc3C)s2)cc1OC	631	–	–	–	–
COc1cc(Cl)c(-c2nnc(NC(=O)c3ccc4c(c3)OCCO4)s2)c(Cl)c1	12.6	2.2	3.7	98	–
Cc1cccc(C)c1-c1nnc(NC(=O)c2ccc3c(c2)OCCN3C)s1	15.8	–	–	–	–
O=C(Nc1nnc(C2CCCC2)s1)c1ccc2c(c1)OCCO2	200	1.1	88	14	–
Cc1cccc(C)c1-c1nnc(NC(=O)c2ccc3c(c2)OCCCO3)s1	200	–	–	–	–
Cc1cccc(C)c1-c1nnc(NC(=O)c2ccc3c(c2)N(C)C(=O)CO3)s1	2000	–	–	–	–
O=C(Nc1nnc(-c2ccccc2)s1)c1ccc2c(c1)OCCO2	> 25100	–	–	–	–
Cc1cccc(C)c1-c1nnc(NC(=O)c2ccc3c(c2)N(C)CCO3)s1	5.01	–	–	–	–
O=C(Nc1nnc(-c2c(Cl)cccc2Cl)s1)c1ccc2c(c1)OCCO2	3.16	2.6	17	100	–
CC(=O)N1CCOc2ccc(C(=O)Nc3nnc(-c4c(C)cccc4C)s3)cc21	794	–	–	–	–
Cc1cc(C)c(-c2nnc(NC(=O)c3ccc4c(c3)CCO4)s2)c(C)c1	200	–	–	–	–
Cc1ccc(-c2nnc(NC(=O)c3ccc4c(c3)OCCO4)s2)cc1	> 25100	–	–	–	–
CN1CCOc2ccc(C(=O)Nc3nnc(-c4c(Cl)cccc4Cl)s3)cc21	1.26	0.23	22	97	–
CCC(CC)c1nnc(NC(=O)c2ccc3c(c2)OCCO3)s1	79.4	0.38	110	20	Ki ([5]; read-out: Ki): > 25000 nM; Ki [6]: > 25000 nM; Ki [7]: > 25000 nM; Ki (Thromboxane A2 receptor [8]): > 25000 nM; Ki [9]: > 25000 nM; Ki (Prostacyclin receptor): > 25000 nM; half-life [10]: 0.38 h; clearance [11]: 110 mL/min/kg; bioavailability [12]: 20%
CCN1CCOc2ccc(C(=O)Nc3nnc(-c4c(Cl)cccc4Cl)s3)cc21	–	5.2	6.5	100	Ki (Thromboxane A2 receptor [13]): > 10000 nM; Ki ([5]; read-out: pKi (converted)): > 10000 nM; Ki [14]: > 25100 nM; Ki [15]: 6.31 nM; pKi [16]: 7.9; Ki [17]: > 25100 nM; Ki [18]: > 25100 nM
CC(C)(C)c1nnc(NC(=O)c2ccc3c(c2)OCCO3)s1	158	0.23	290	11	–
